Only a selection was taken, and hits are over-represented in it overall.
Lmaj promast: Leishmania major promastigote growth inhibition, primary screen. AID 1063, 2008. inhibition, % at 10 µM. 200,000 compounds, 9% hits. Leishmania major promastigotes, resazurin fluorescence viability; in the data active = inhibition above about 50%;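 note: promastigotes grown with compound for 44 hours at 28 °C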
Calb FLC: C. albicans growth inhibition with fluconazole, primary screen, CaCi-2 strain, Alamar Blue fluorescence | C. albicans CaCi-2 + fluconazole, 48 h | growth inhibition, % (concentration not given with the values) | 300,000 compounds, 0.57% hits | AID 1979, 2009;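 active = growth inhibition above about 58% in most replicates, limit read from the data, passing the limit was not always enough; inconclusive = exactly half the replicates above a set limit; inactive = most replicates below a set limit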;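 note: all wells also contain fluconazole at 8 µg/ml as a sub-toxic cotreatment; 0% = median of DMSO wells and 100% = median of geldanamycin control wells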
T cruzi inh: inhibitors of intracellular T. cruzi growth, primary screen, luminescence, NIH3T3 host cells. T. cruzi beta-gal in NIH3T3, 90 h. inhibition, % (test concentration not listed). 300,000 compounds, 1.4% hits;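 active = mean inhibition across valid replicates above about 55%, limit read from the data; inconclusive = mean below that limit but half or more replicates reach it; inactive = mean below it, under half of replicates reach it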;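 note: signal also drops with host cell toxicity which is not excluded here; 0% = plate median of DMSO wells and 100% = zero luminescence signal; higher percent means less beta-gal luminescence so fewer parasites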
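assay system = mouse NIH/3T3 fibroblasts infected with β-gal-expressing T. cruzi Tulahuen C4 | input = 5,000 NIH/3T3 host cells per well | buffer or medium = DMEM plus 2% FBS | timing = 3 h host attachment, then at least 90 h co-culture | measured by = GalScreen luminescence, 60 min | evaluation = luminescence reflecting intracellular parasite burden, expressed as percent inhibition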
NALP1 inh: NALP1 inflammasome inhibitors in reconstituted yeast, colorimetric, S. cerevisiae, triplicate retest. 280,000 compounds, 0.61% hits. S. cerevisiae NALP1/ASC/caspase-1 growth, X-gal OD620, 72 h. inhibition, % at 10 µM. AID 2071, 2009; in the data active = inhibition mostly above about 24%, no sharp cut-off; inactive = mostly below about 32%
PolyA inh: polyadenylation inhibitors in yeast reporter cells, primary screen, luminescence, S. cerevisiae. activity score, % at 12 µM. S. cerevisiae SKY197-pL101 polyadenylation reporter, beta-gal luminescence; efflux-impaired pdr1/pdr3 knockout yeast; score 100 = 6 SD above DMSO. AID 1875, 2009. 300,000 compounds, 0.02% hits;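 active = lowest replicate activity score at least 50, where 100 means six control SD above control mean; inconclusive = lowest score under 50 but half or more replicates reach 50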;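 note: yeast exposed to compound for 9 h at 30 °C; higher score means more reporter readthrough which indicates perturbed polyadenylation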
NLRP3 yeast inh: NALP3 inflammasome inhibitors in reconstituted yeast, primary screen, luminescence, uHTS; inhibition, % at 10 µM; 330,000 compounds, 0.39% hits; AID 2825, 2010; Yeast reconstituted NLRP3/ASC/caspase-1, beta-gal luminescence, 24 h;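 active = inhibition of 50% or more; inactive = inhibition below 50%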;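 note: plate controls were induced DMSO wells for no effect and uninduced yeast grown without galactose for full effect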
The depositor's hits bear a star; ! = not active in a repeat.

What do the screens show for `CCOc1ccc(OCCCCN2CCCC2)cc1`?
Lmaj promast: 99*; Calb FLC: -11; T cruzi inh: 28; NALP1 inh: 16; PolyA inh: 6; NLRP3 yeast inh: 5

What do the screens show for `CC(=O)c1sc(NC(=O)CCCc2nc3ccccc3c(=O)[nH]2)nc1-c1ccccc1`?
NLRP3 yeast inh: 4

What do the screens show for `CC(C)(C)C1CCC(OCC(O)CN2CCN(c3ccccn3)CC2)CC1` (stereo not given)?
Lmaj promast: 94*; Calb FLC: -3; T cruzi inh: 37; NALP1 inh: 18; PolyA inh: -29; NLRP3 yeast inh: 36

Results for O=[N+]([O-])c1ccc(/C=[N+](\[O-])CCO)o1 ?
Calb FLC: 58; T cruzi inh: 59*; NALP1 inh: 16; PolyA inh: -3; NLRP3 yeast inh: 12

What do the screens show for `O=C(CSc1nnc(-c2ccccc2F)o1)NC(=O)Cc1ccccc1`?
NLRP3 yeast inh: -14

What do the screens show for `Cc1ccc(NC(=O)c2noc(C(C)C)c2[N+](=O)[O-])cc1`?
Lmaj promast: 4; Calb FLC: 92*; T cruzi inh: 11; NALP1 inh: 12; PolyA inh: 12; NLRP3 yeast inh: 7

How did C/C(Cn1nnc([N+](=O)[O-])n1)=N\NC(=O)c1ccc(O)cc1O do in these assays?
Lmaj promast: -3; Calb FLC: -5; T cruzi inh: inconclusive; NALP1 inh: 5; PolyA inh: 6; NLRP3 yeast inh: 8

How did CN(/N=C\c1ccc(O)c(O)c1)c1nc(-c2ccccc2)cc(-c2ccccc2)n1 do in these assays?
Lmaj promast: 100*; Calb FLC: inconclusive; T cruzi inh: 6; NALP1 inh: 9; PolyA inh: -5; NLRP3 yeast inh: 7

How did Clc1ccc(OCCSc2ncccn2)c(Br)c1 do in these assays?
Lmaj promast: 1; Calb FLC: 3; T cruzi inh: 7; NALP1 inh: 0; PolyA inh: -26; NLRP3 yeast inh: 42

Results for O=C(Nc1ccc(Cc2ccncc2)cc1)C1CCC(N2C(=O)C3C4C=CC(C5CC45)C3C2=O)CC1 (stereo not given) ?
Lmaj promast: 52*; Calb FLC: -7; T cruzi inh: 43; NALP1 inh: 10; PolyA inh: -3; NLRP3 yeast inh: 1

What do the screens show for `C=CCOc1c(Br)cc(CNn2nnnc2N)cc1OC`?
Lmaj promast: 101*; Calb FLC: -3; T cruzi inh: 0; NALP1 inh: 25; PolyA inh: 9; NLRP3 yeast inh: -1

Results for COc1ccc2[nH]c(=O)c(CN(Cc3ccco3)Cc3nnnn3Cc3ccccc3)cc2c1 ?
Lmaj promast: 1; Calb FLC: -10; T cruzi inh: -10; NALP1 inh: 26; PolyA inh: 5; NLRP3 yeast inh: 24

How did COC(=O)C1CCN(S(=O)(=O)c2ccc(Br)s2)CC1 do in these assays?
NLRP3 yeast inh: 28

What do the screens show for `CC1CCC(C(C)C)C(OC(=O)Cn2c(-c3ccc(Br)cc3)[n+](C)c3ccccc32)C1` (stereo not given)?
Lmaj promast: 100*; Calb FLC: 108*; T cruzi inh: 63*!; NALP1 inh: -15; PolyA inh: -11; NLRP3 yeast inh: 3

How did CC(C)c1onc(C(=O)NCc2ccc(Cl)cc2)c1[N+](=O)[O-] do in these assays?
Lmaj promast: -9; Calb FLC: 55; T cruzi inh: -5; NALP1 inh: 45; PolyA inh: 27; NLRP3 yeast inh: 28

What do the screens show for `CCCc1cc(-c2nc(N)ncc2-c2csc(C)n2)c(O)cc1OC`?
Lmaj promast: 21; Calb FLC: inconclusive; T cruzi inh: 21; NALP1 inh: -69; PolyA inh: 3; NLRP3 yeast inh: 9
